Published values collected from several papers.
Read-out: cell growth or viability

| Structure (SMILES) | cell line | method | concentration | time | endpoint | value |
| --- | --- | --- | --- | --- | --- | --- |
| COc1ccc(-c2ccc(-c3ccc(C(=N)N)nc3)s2)cc1Cl | SK-MEL-5 | SRB |  |  | GI50 | 1820 nM |
| COc1cc(Nc2nccc(-c3cnn4nc(OC)ccc34)n2)cc(C(F)(F)F)c1 | SK-ES1 | ATP luminescence |  |  | IC50 | 190 nM |
| Nc1cc(C(F)(F)F)c(-c2cc(N3CCOCC3)nc(N3CCOCC3)n2)cn1 | MB002 |  |  | 7 days | IC50 | 172 nM |
| CC(=NN=c1[nH]c(C)cs1)c1c(O)c2ccccc2oc1=O | human Skin fibroblast | MTT |  | 48 h | IC50 | > 100000 nM |
| C[C@H]1Oc2cc(cnc2N)-c2c(nn(C)c2C#N)CN(C)C(=O)c2ccc(F)cc21 | HD-MB03 |  |  | 7 days | IC50 | > 10000 nM |
| CC(=O)c1c(C)c2cnc(Nc3ccc(N4CCNCC4)cn3)nc2n(C2CCCC2)c1=O | BT-474 | resazurin |  |  | GI50 | 200 nM |
| CCCCCCCCCC(=O)N[C@@H](Cc1c[nH]c2ccccc12)C(=O)N[C@H](CC(N)=O)C(=O)N[C@@H](CC(=O)O)C(=O)N[C@@H]1C(=O)NCC(=O)N[C@@H](CCCNC(=O)CCC(=O)N2Cc3ccccc3-c3c(nnn3CCC[C@H](NC(=O)CCCCC[N+]3=C(C=CC4=CC(=CC=C5N(C)c6ccccc6C5(C)C)CCC4)C(C)(C)c4ccccc43)C(=O)NCCCCNC(=O)CCC(=O)N3Cc4ccccc4-c4c(nnn4CCOCCOCCOCCNC(=O)CN4CCN(CC(=O)NCCNC(=O)c5cccc(O)c5O)CCN(CC(=O)NCCNC(=O)c5cccc(O)c5O)CCN(CC(=O)NCCNC(=O)c5cccc(O)c5O)CC4)-c4ccccc43)-c3ccccc32)C(=O)N[C@@H](CC(=O)O)C(=O)N[C@H](C)C(=O)N[C@@H](CC(=O)O)C(=O)NCC(=O)N[C@H](CO)C(=O)N[C@@H]([C@H](C)CC(=O)O)C(=O)N[C@@H](CC(=O)c2ccccc2N)C(=O)O[C@@H]1C | KB 3-1 | WST-1 |  |  | Kb | > 64000 nM |
| CO[C@]1(C(=O)N[C@@H](C)c2ccc(-n3cc(F)cn3)nc2)CC[C@H](c2nc(C)cc(Nc3cc(C)[nH]n3)n2)CC1 | BT-474 | ATP luminescence |  | 72 h | GI50 | > 10000 nM |
| CCC(=O)N1CCN(c2ccc(-n3c(=O)ccc4cnc5ccc(-c6cnc7ccccc7c6)cc5c43)cc2C(F)(F)F)CC1 | MB002 |  |  | 7 days | IC50 | 15.4 nM |
| CC(C)C[C@H](NC(=O)[C@H](Cc1ccccc1)NC(=O)c1cnccn1)B(O)O | NCI-H1563 | ATP luminescence |  |  | IC50 | 22 nM |
| O=C(NC[C@H](O)CO)c1ccncc1Nc1ccc(I)cc1F | MB002 |  |  | 7 days | IC50 | > 10000 nM |
| CC(=O)Nc1cccc(-n2c(=O)n(C3CC3)c(=O)c3c(Nc4ccc(I)cc4F)n(C)c(=O)c(C)c32)c1 | Calu-6 | resazurin | 6.25 nM | 72 h | viability | 74.2% |
